# A selection: hits, their analogues and other compounds. The true share with any hit is near 4.5%.
# OX1R antag-1 – OX1R (HCRTR1) antagonists, primary screen, fluorescence, CHO/OX1R cells, Fluo-8 calcium, orexin A | Orexin/Hypocretin receptor type 1 (Homo sapiens), O43613 | Fluo-8 calcium fluorescence | inhibition, % at 5 µM | actives 0.43% (n = 330,000) | AID 434989, 2010;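 active = inhibition above its plate's threshold, mean inhibition of all tested compounds on the plate plus 3 SD, cut at about 37% in these data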;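 also: 0% = orexin A challenge wells and 100% = SB-334867-A antagonist wells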
# GPR7 antag – GPR7 receptor antagonists, primary screen, cell-based, fluorescence, single concentration; inhibition, % at 4.4 µM; GPR7-expressing cells, fluorescence antagonist assay; AID 1861, 2009; actives 1.1% (n = 290,000); Neuropeptides B/W receptor type 1 (Homo sapiens), P48145; in the data active = inhibition above about 16%, passing the limit was not always enough;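 also: cells stimulated with the agonist NPW; 0% = agonist with vehicle and 100% = vehicle without agonist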
# Target sequence (P48145 whole entry, looked up): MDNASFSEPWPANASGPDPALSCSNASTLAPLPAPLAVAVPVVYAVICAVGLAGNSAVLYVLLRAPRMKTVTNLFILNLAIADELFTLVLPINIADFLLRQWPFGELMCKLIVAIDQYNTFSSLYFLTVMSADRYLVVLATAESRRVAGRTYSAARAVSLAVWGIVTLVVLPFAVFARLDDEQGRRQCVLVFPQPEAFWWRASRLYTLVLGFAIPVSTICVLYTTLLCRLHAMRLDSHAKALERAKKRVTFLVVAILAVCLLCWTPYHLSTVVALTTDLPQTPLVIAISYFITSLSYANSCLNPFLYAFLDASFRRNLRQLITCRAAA
# TAAR1 antag – human TAAR1 antagonists, primary screen, Fluo-8 calcium fluorescence, CHO RD-HGA16 cells. Trace amine-associated receptor 1 (Homo sapiens), Q96RJ0. antagonist. inhibition, % at 3 µM. actives 1.5% (n = 360,000). AID 624466, 2012;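 active = inhibition above a per-plate cutoff, the mean inhibition of test compounds on that plate plus 3 SD, cut at about 49% in these data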;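 also: 0% = DMSO plus EC80 beta-PEA response and 100% = DMSO alone without agonist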
#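 Test system – hTAAR1-expressing CHO RD-HGA16 cells, Gα16-coupled · Reagent – β-PEA at EC80 concentration, post-compound challenge · Compound dosing – 3 µM, single point · Timing – 140 s kinetic read after compound, 140 s after agonist · Detection – Fluo-8 intracellular calcium dye fluorescence, real-time kinetic reads · Control set – DMSO and EC80 PEA controls · Repeats – n of 1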
# TAAR1 ag – human TAAR1 agonists, primary screen, Fluo-8 calcium fluorescence, CHO RD-HGA16 cells; vehicle wells 0%, saturating PEA agonist 100%; activation, % at 3 µM; actives 0.99% (n = 360,000);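 active = activation above the mean activation of all test compounds in the run plus 3 SD, cut at about 38% in these data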
#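 Benchmarks: low control DMSO, high control PEA (EC100); System: CHO RD-HGA16 cells carrying human TAAR1 plus Gα16; Detection: Fluo-8 fluorescence, 5 s baseline then 140 s kinetic read; Schedule: 17-24 h plating, Fluo-8 75 min 37 °C, 30 min RT; Read-out basis: % activation from peak over basal fluorescence ratio, DMSO-to-PEA scaled.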
# OX1R antag-2 – antagonists of human orexin 1 receptor (OX1R); OX1R-expressing cells, FRET antagonist read-out; inhibition, % at 6.6 µM; actives 1.8% (n = 330,000); in the data active = inhibition mostly above about 38%, no sharp cut-off; inactive = mostly below about 40%;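 also: 0% = agonist challenge alone and 100% = reference antagonist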
# CHO parental Ca – ATP-evoked calcium signal inhibitors, parental CHO, primary screen, counter-screen for OX1R antagonist project, cell-based, fluorescence, Fluo-8 calcium dye; AID 463079, 2010; actives 0.63% (n = 330,000); inhibition, % at 5.6 µM; parental CHO-K1, ATP-induced calcium, Fluo-8 fluorescence;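 active = inhibition above that plate's mean sample inhibition plus 3 SD, cut at about 26% in these data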;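 also: 0% = ATP-challenged DMSO wells and 100% = DMSO wells without ATP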
#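 Test system: untransfected parental CHO cell line; also added: ATP stimulus; dosing: 5.6 µM, single dose; signal: calcium-sensitive Fluo-8 fluorescence; measure: percent inhibition of ATP-evoked calcium rise, normalized to controls; benchmarks: low control ATP plus DMSO, high control DMSO only; replication: one well per compound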
# OX1R HTRF conf – OX1R (HCRTR1) antagonists, confirmation, cell-based, HTRF | shares compounds with OX1R antag-2 | inhibition, % at 6.6 µM | OX1R-expressing cells, HTRF antagonist assay | actives 49% (n = 1,800); in the data active = inhibition above about 55%;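 also: CHO cells expressing OX1R stimulated with orexin A at about EC80; 0% = agonist challenge alone and 100% = reference antagonist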
# CHO-K1 HTRF – signal inhibition in parental CHO-K1 cells, counter-screen for OX1R antagonist project, cell-based, HTRF; shares compounds with OX1R antag-2; HTRF counterscreen; inhibition, % at 6.6 µM; actives 48% (n = 1,800); in the data active = inhibition above about 17%;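 also: 0% = agonist challenge with vehicle and 100% = vehicle alone without agonist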
# An asterisk follows results filed as active; . = no result given.
SMILES,OX1R antag-1,GPR7 antag,TAAR1 antag,TAAR1 ag,OX1R antag-2,CHO parental Ca,OX1R HTRF conf,CHO-K1 HTRF
CC1=CC(=O)C2(C)C(C)=C(C)C12C (stereo not drawn),.,.,0,1,.,.,.,.
COC(=O)c1ccc(NC(=O)CSc2nnc(C)n2CC2CCCO2)cc1 (stereo not drawn),-4,-13,-19,2,89*,-14,13,4
COc1cccc(-c2nnc(SCC(=O)Nc3ccc4c(c3)OCCO4)n2Cc2ccco2)c1,24,20,25,12,78*,-19,52,5
CC1CN(C(=O)/C=C/c2ccc([N+](=O)[O-])s2)CC(C)O1 (stereo not drawn),-26,-5,4,0,126*,-34,65*,75*
COC(=O)C1=C(C)N(C)C(=NCc2cc(OC)c(OC)c(OC)c2)NC1c1ccc(C(F)(F)F)cc1 (stereo not drawn),.,.,-25,3,.,.,.,.
COC(=O)CCCn1cc(CN2CC(N(C)C)CS2(=O)=O)nn1 (stereo not drawn),.,.,7,2,.,.,.,.
C[C@H](CO)N1C[C@H](C)[C@H](CN(C)S(=O)(=O)c2ccc(F)cc2)Oc2ncc(Br)cc2C1=O,.,.,7,-1,.,.,.,.
COC(=O)[C@]12C[C@H](CC(=O)NCc3cccs3)C(=O)N(Cc3ccccc3)C1=C[C@H](C(C)(C)C)O[C@@H]2C,.,.,-35,0,.,.,.,.
CC(=O)NC(c1cccc(F)c1)c1nc(-c2ccoc2)cs1 (stereo not drawn),.,.,-10,2,.,.,.,.
Cc1c(NC(=O)CN2C(=O)C(=O)c3ccccc32)c(=O)n(-c2ccccc2)n1C,-16,-14,-11,3,80*,-12,53,51*
CN(C1CCCCC1)S(=O)(=O)c1cc2c3c(c1)CCN3C(=O)CC2,-23,.,-5,3,94*,4,27,-5
CCN(CC)c1ccc(NC(=O)c2cc3ccccc3o2)c(C)c1,2,-14,23,26,80*,-1,59*,9
CC(=O)Nc1ccc(NC(=O)COC(=O)C2CCCCC2)cc1,9,.,11,4,4,-2,.,.
O=C(C(=O)N1CCC(CNS(=O)(=O)c2ccc(OC(F)(F)F)cc2)CC1)c1cc2ccccc2o1,.,.,6,-1,.,.,.,.
CCOC(=O)c1nn(-c2ccc(Cl)cc2)c2nc(CC)c(C#N)c(=O)n12,-30,-10,-11,1,13,-16,.,.
O=C(Nc1cc([N+](=O)[O-])ccc1O)c1ccc2c(c1)C(=O)N(Cc1ccco1)C2=O,-4,2,16,4,32,-4,.,.
CC(Cl)C(=O)Nc1cc(C(F)(F)F)ccc1N1CCOCC1 (stereo not drawn),-22,-13,-13,-1,94*,0,16,-4
COc1ccc(NC(=O)c2ccccc2F)cc1Cl,-13,7,2,-1,36,-2,.,.
N#CCSc1nc(-c2ccccc2)nc2ccccc12,18,-12,2,15,94*,-13,89*,5
N#Cc1cc([N+](=O)[O-])cnc1N(CCO)CCO,-13,-4,1,0,82*,-2,34,22*
O=C(O)c1ccc(Nc2cc(Cl)c3nonc3c2[N+](=O)[O-])cc1,-14,-17,1,4,96*,-16,62*,98*

# High-throughput results from PubChem.
